From ChEMBL document CHEMBL2086225, “Demethylwedelolactone derivatives inhibit invasive growth in vitro and lung metastasis of MDA-MB-231 breast cancer cells in nude mice” (Eur J Med Chem, 2012)
The source made the active and inactive calls.

Key:
MDA-MB-231 [1] = test: Downregulation of MMP9 in human MDA-MB-231 cells at 50 uM by Western blot analysis; type: functional, cell-based
MDA-MB-231 [2] = test: Downregulation of MMP2 in human MDA-MB-231 cells at 50 uM by Western blot analysis; type: functional, cell-based
[3] = target: Mitogen-activated protein kinase; ERK1/ERK2 (Homo sapiens) (UniProt P27361+P28482); test: Inhibition of ERK 1/2 phosphorylation in human MDA-MB-231 cells at 5 to 20 uM after 12 hrs by Western blot analysis; type: cell-based
In short: (§1)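 Cells exposed to 5, 10 or 20 µM for 12 h; lysed in RIPA buffer (pH 7.5) with protease/phosphatase inhibitors. 50–100 µg protein run on SDS-PAGE, transferred to nitrocellulose, probed with phospho-specific and total antibodies (β-actin loading control), HRP secondary, ECL detection, densitometry.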

[4] = target: Focal adhesion kinase 1 (Homo sapiens) (UniProt Q05397); test: Inhibition of FAK phosphorylation in human MDA-MB-231 cells after 12 hrs by Western blot analysis; type: cell-based
In short: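 Cells exposed 0–20 µM for 12 h; lysates in RIPA buffer immunoblotted with phospho-FAK, total FAK and β-actin antibodies; HRP secondary, chemiluminescence, densitometry.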

SK-HEP1 = test: Antiinvasive activity against human SKHEP1 cells; type: functional, cell-based
MDA-MB-231 [5] = test: Downregulation of MMP2 expression in human MDA-MB-231 cells at 5 to 20 uM after 12 hrs by Western blot analysis; type: functional, cell-based; in short: as §1
MDA-MB-231 [6] = test: Antiinvasive activity against human MDA-MB-231 cells pretreated for 12 hrs followed by compound-wash out measured after 12 hrs by Boyden chamber assay; type: functional, cell-based
In short: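 Cells pretreated 12 h, resuspended in serum-free medium (2 × 10^5 cells/ml) in upper chamber coated with Matrigel diluted 1:25; 10% FBS medium below. After 12 h, non-invaded cells removed; invaded cells methanol-fixed, Giemsa-stained, counted at 200× in 5 random fields per replicate (n = 4), averaged.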

MDA-MB-231 [7] = test: Antiinvasive activity against human MDA-MB-231 cells assessed as F-actin reorganization at 20 uM incubated 24 hrs post-serum starvation measured after 12 hrs by TRITC-conjugated phalloidin staining method; type: functional, cell-based
In short: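 Cells seeded, serum-starved (0.1%) overnight, then exposed for 12 h in DMEM with 10% FBS. Fixed in 4% paraformaldehyde 10 min, permeabilized with 0.1% Triton X-100 5 min, F-actin stained with TRITC-phalloidin (500 ng/ml) 1 h; imaged by fluorescence microscopy at 100×.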

MDA-MB-231 [8] = test: Antimetastatic activity against human MDA-MB-231 cells assessed as inhibition of wound closure activity up to 20 uM at 12 hrs by scratch motility assay; type: functional, cell-based
[9] = target: T1, NF-kappa-B inhibitor alpha (Homo sapiens) (UniProt P25963); test: Inhibition of IkappaBalpha phosphorylation in human MDA-MB-231 cells after 12 hrs by Western blot analysis; type: cell-based
T1 sequence (whole entry): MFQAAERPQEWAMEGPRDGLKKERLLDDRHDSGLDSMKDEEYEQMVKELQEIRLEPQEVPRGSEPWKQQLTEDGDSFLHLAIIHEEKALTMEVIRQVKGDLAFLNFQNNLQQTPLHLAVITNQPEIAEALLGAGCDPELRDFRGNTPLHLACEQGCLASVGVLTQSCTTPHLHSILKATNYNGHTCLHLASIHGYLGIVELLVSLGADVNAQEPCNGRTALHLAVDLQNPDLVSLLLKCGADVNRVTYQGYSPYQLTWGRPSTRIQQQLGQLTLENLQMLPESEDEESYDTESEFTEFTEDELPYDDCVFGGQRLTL
In short: (§2)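 For the time course, cells exposed to 20 µM for various times; for dose response, 5, 10 or 20 µM for 12 h. Lysates immunoblotted with phospho-IκB-α and total IκB-α antibodies, HRP secondary, chemiluminescence detection, densitometry.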

MDA-MB-231 [10] = test: Cytotoxicity against human MDA-MB-231 cells at 25 to 100 uM after 24 hrs by MTT assay; type: functional, cell-based
In short: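 Cells seeded at 5 × 10^4/well, grown 24 h in complete medium, exposed 0–100 µM for 24 h (control 0.2% DMSO). Medium replaced, MTT added for 4 h, formazan dissolved in DMSO, absorbance read at 570 nm.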

MDA-MB-231 [11] = test: Antimetastatic activity against human MDA-MB-231 cells assessed as inhibition of anchorage-independent colony formation after 21 days by inverted microscopy; type: functional, cell-based
In short: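 Cells pretreated 0–20 µM for 24 h, then 5 × 10^3 cells suspended in 0.33% agarose with 10% FBS over 0.5% agarose base layer; grown at 37 °C, 5% CO2. Colonies counted after 21 days under inverted microscope at 40×; 3 independent experiments, means ± SD.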

MDA-MB-231 [12] = test: Downregulation of MMP9 expression in human MDA-MB-231 cells at 0.5 to 1 uM after 12 hrs by Western blot analysis; type: functional, cell-based
MDA-MB-231 [13] = test: Upregulation of TIMP2 expression in human MDA-MB-231 cells at 1 to 3.5 uM after 12 hrs by Western blot analysis; type: functional, cell-based
MDA-MB-231 [14] = test: Upregulation of TIMP1 expression in human MDA-MB-231 cells at 0.5 to 1 uM after 12 hrs by Western blot analysis; type: functional, cell-based
[15] = target: T1, NF-kappa-B inhibitor alpha (Homo sapiens); test: Inhibition of IkappaBalpha phosphorylation in human MDA-MB-231 cells at 5 to 20 uM after 12 to 24 hrs by Western blot analysis; type: cell-based
MDA-MB-231 [16] = test: Downregulation of MMP9 expression in human MDA-MB-231 cells at 0.1 to 0.9 uM after 12 hrs by Western blot analysis; type: functional, cell-based
MDA-MB-231 [17] = test: Antiinvasive activity against human MDA-MB-231 cells xenografted in athymic nude BALB/c mouse assessed as decrease in lung weight at 5 and 20 mg/kg, ip administered 3 times per week starting 1 week prior to xenografting measured after 5 weeks relative to control; type: functional, organism-based; set-up: dose 20 mg/kg
In short: (§3)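 Female six-week-old BALB/c-nu mice (n = 6/group) dosed i.p. 3 times/week for 5 weeks (100 µl vehicle, or PBS). After 1 week, 1 × 10^6 cells injected into tail vein. Mice euthanized 4 weeks post-injection; lungs photographed, weighed, and H&E/hematoxylin sections examined for tumor cells. Means ± SD; one-way ANOVA with Dunnett's test.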

MDA-MB-231 [18] = test: Antiinvasive activity against human MDA-MB-231 cells xenografted in athymic nude BALB/c mouse assessed as decrease in lung metastasis at 5 and 20 mg/kg, ip administered 3 times per week starting 1 week prior to xenografting measured after 5 weeks by hematoxylin-staining relative to control; type: functional, organism-based; set-up: dose 20 mg/kg; in short: as §3
MDA-MB-231 [19] = test: Antiinvasive activity against human MDA-MB-231 cells xenografted in athymic nude BALB/c mouse assessed as decrease in lung size at 5 and 20 mg/kg, ip administered 3 times per week starting 1 week prior to xenografting measured after 5 weeks relative to control; type: functional, organism-based; set-up: dose 20 mg/kg; in short: as §3
[20] = target: 72 kDa type IV collagenase (Homo sapiens) (UniProt P08253); test: Inhibition of MMP2 in human MDA-MB-231 cells at 20 uM up to 12 hrs by gelatin-zymogrphy; type: cell-based
In short: (§4)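 Cells seeded at 4 × 10^5 cells/ml overnight, exposed to 20 µM for 0–12 h. Conditioned media run on 8% SDS-PAGE containing 0.1% gelatin (150 V, 3 h), SDS removed with 2% Triton X-100 washes, gels incubated in 10 mM CaCl2, 40 mM Tris-HCl pH 8.0 for 16 h at 37 °C, Coomassie-stained.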

[21] = target: Matrix metalloproteinase-9 (Homo sapiens) (UniProt P14780); test: Inhibition of MMP9 in human MDA-MB-231 cells at 20 uM up to 12 hrs by gelatin-zymogrphy; type: cell-based; in short: as §4
MDA-MB-231 [22] = test: Upregulation of TIMP2 expression in human MDA-MB-231 cells at 1.1 to 3.6 uM after 12 hrs by Western blot analysis; type: functional, cell-based
MDA-MB-231 [23] = test: Upregulation of TIMP1 expression in human MDA-MB-231 cells at 0.2 to 0.8 uM after 12 hrs by Western blot analysis; type: functional, cell-based
[24] = target: T1, NF-kappa-B inhibitor alpha (Homo sapiens); test: Inhibition of IkappaBalpha phosphorylation in human MDA-MB-231 cells at 5 to 20 uM after 3 to 24 hrs by Western blot analysis; type: cell-based; in short: as §2
MDA-MB-231 [25] = test: Downregulation of MMP9 in human MDA-MB-231 cells at 10 uM by Western blot analysis; type: functional, cell-based
In short: (§5)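 MDA-MB-231 cells in DMEM with 10% FBS at 37 °C were treated for 12 h. Whole-cell lysates were made in RIPA buffer (pH 7.5) at 4 °C, then SDS-PAGE, nitrocellulose transfer, and immunoblotting for MMP-2 and MMP-9, with β-actin as loading control. Detection was by HRP secondary antibody and chemiluminescence. Relative band density was quantified by densitometry.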

MDA-MB-231 [26] = test: Downregulation of MMP2 in human MDA-MB-231 cells at 10 uM by Western blot analysis; type: functional, cell-based; in short: as §5

Focal adhesion kinase 1 (Homo sapiens), sequence (Q05397 2-1052 limits assumed): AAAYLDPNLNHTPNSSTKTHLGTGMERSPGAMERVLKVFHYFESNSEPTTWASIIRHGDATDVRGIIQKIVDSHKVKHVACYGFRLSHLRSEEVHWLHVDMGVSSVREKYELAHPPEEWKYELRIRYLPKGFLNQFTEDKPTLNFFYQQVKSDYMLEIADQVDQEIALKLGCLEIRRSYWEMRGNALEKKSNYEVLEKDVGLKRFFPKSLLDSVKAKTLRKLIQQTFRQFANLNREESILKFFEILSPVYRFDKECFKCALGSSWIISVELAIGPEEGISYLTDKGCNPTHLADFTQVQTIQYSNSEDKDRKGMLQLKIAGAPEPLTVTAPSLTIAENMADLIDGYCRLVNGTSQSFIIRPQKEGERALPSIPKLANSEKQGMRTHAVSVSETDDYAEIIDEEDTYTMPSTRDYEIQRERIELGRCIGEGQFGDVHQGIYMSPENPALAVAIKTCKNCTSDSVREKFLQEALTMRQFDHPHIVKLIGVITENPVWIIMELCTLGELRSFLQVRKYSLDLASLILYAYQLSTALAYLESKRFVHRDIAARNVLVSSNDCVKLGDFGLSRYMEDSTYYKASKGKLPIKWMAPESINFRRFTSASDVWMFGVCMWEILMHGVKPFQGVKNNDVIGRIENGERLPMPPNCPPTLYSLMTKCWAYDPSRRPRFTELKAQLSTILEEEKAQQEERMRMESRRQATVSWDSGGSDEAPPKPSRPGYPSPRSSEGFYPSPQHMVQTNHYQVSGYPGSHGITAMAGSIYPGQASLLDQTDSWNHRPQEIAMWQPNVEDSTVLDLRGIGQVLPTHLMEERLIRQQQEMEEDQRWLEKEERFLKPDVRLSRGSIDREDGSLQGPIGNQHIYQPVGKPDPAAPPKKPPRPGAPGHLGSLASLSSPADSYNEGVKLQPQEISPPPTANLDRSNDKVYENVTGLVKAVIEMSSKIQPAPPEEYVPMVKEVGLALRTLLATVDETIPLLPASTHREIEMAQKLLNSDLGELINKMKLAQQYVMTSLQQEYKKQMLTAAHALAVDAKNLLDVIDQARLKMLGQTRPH
Mitogen-activated protein kinase; ERK1/ERK2 (Homo sapiens), sequence (P27361 whole entry, looked up): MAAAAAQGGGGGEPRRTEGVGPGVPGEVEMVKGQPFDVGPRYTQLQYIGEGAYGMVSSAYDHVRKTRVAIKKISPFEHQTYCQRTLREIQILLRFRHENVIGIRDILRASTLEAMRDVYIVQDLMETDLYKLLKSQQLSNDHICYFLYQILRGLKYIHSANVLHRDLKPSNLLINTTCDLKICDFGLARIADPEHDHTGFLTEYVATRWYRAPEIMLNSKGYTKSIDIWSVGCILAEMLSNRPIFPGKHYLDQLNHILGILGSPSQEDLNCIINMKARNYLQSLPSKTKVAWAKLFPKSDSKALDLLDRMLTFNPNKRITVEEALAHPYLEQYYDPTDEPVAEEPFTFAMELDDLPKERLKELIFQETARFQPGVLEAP
Mitogen-activated protein kinase; ERK1/ERK2 (Homo sapiens), sequence (P28482 whole entry, looked up): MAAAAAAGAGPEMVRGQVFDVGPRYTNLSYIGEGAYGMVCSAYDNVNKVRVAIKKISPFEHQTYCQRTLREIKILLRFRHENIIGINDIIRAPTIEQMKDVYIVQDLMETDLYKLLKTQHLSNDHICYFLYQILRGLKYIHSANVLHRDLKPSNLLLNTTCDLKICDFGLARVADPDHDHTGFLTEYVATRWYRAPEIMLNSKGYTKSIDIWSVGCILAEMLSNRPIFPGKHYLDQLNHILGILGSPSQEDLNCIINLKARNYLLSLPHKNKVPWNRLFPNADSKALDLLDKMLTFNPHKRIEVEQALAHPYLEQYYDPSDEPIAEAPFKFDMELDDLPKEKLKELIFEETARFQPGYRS
Matrix metalloproteinase-9 (Homo sapiens), sequence (P14780 whole entry): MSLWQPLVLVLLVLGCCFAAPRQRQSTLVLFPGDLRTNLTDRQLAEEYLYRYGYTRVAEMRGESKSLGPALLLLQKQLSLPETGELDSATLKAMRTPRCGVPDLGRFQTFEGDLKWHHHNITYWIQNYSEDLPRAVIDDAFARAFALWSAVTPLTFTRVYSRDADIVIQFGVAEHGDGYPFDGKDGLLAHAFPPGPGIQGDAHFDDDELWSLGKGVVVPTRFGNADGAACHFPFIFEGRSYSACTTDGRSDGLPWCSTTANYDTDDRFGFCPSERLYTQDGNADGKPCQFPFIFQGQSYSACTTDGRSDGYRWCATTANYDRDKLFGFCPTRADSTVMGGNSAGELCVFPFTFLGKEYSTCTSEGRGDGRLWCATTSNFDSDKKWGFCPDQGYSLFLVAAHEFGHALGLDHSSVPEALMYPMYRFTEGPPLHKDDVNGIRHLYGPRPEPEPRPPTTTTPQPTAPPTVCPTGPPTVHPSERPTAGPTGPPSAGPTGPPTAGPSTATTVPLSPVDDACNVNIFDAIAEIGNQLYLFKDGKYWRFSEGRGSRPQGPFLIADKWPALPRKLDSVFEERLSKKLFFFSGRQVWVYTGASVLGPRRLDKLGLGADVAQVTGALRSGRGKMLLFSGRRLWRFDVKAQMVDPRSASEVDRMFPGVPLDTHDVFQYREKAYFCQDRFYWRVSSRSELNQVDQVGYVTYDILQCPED
72 kDa type IV collagenase (Homo sapiens), sequence (P08253 110-660 limits assumed): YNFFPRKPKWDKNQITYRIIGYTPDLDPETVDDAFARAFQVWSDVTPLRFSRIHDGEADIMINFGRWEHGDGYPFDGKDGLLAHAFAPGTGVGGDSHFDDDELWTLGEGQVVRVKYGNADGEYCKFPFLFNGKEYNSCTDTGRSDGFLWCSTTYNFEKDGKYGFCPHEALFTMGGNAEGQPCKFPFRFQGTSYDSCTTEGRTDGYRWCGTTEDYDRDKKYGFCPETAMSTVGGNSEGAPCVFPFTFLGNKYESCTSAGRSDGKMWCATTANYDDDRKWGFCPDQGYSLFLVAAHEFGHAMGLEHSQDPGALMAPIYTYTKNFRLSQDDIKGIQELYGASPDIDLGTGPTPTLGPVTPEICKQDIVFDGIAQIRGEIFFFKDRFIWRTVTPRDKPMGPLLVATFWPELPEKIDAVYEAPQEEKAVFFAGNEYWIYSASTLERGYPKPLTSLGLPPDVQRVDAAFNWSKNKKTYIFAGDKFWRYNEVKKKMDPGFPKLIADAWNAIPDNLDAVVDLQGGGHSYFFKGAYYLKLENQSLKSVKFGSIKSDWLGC

COc1cccc(-c2cc(=O)c3ccccc3o2)c1N
active: Activity (MDA-MB-231 [1]) | Activity (MDA-MB-231 [2])

COc1cc(O)c2c(c1)oc(=O)c1c3cc(O)c(O)cc3oc21
active: inhibition [3] | inhibition [4] Dose-dependent effect | Activity (SK-HEP1) | Activity (MDA-MB-231 [5]) | Activity (MDA-MB-231 [6]) Dose-dependent effect | Activity (MDA-MB-231 [7]) | inhibition (MDA-MB-231 [8]) | inhibition [9] Dose-dependent effect | Activity (MDA-MB-231 [10]) | inhibition (MDA-MB-231 [11]) Dose-dependent effect | Activity (MDA-MB-231 [12]) | Activity (MDA-MB-231 [13]) | Activity (MDA-MB-231 [14]) | inhibition [15]

O=c1oc2cc(O)cc(O)c2c2oc3cc(O)c(O)cc3c12
active: inhibition [3] | Activity (MDA-MB-231 [16]) | inhibition [4] Dose-dependent effect | Activity (SK-HEP1) | Activity (MDA-MB-231 [17]) | Activity (MDA-MB-231 [5]) | Activity (MDA-MB-231 [6]) Dose-dependent effect | Activity (MDA-MB-231 [7]) | inhibition (MDA-MB-231 [8]) | inhibition [9] Dose-dependent effect | Activity (MDA-MB-231 [18]) | Activity (MDA-MB-231 [19]) | Activity (MDA-MB-231 [10]) | inhibition [20] | inhibition (MDA-MB-231 [11]) Dose-dependent effect | inhibition [21] | Activity (MDA-MB-231 [22]) | Activity (MDA-MB-231 [23]) | inhibition [24]

S=C(S)N1CCCC1
active: Activity (MDA-MB-231 [25]) | Activity (MDA-MB-231 [26])
